In ChEMBL document CHEMBL1148762, “Lysosome and HER3 (ErbB3) selective anticancer agent kahalalide F: semisynthetic modifications and antifungal lead-exploration studies” (J Med Chem, 2007):
Values after ≈ are worked out from the molar mass of the structure shown. Active and inactive are the calls of the source. The calls are words filed in the database; no cut-off is given here.

How the values were obtained:
[1] = test system: Fusarium proliferatum; test: Fungicidal activity against Fusarium proliferatum at 30 uM after 72 hrs by microtiter plate assay; assay type: functional, organism-based
Outline: (§1)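 After 72 h of microtiter broth exposure at 30 µM, 20 µL from each well was plated onto compound-free potato dextrose agar and incubated 3 days at 28 °C. No regrowth was scored fungicidal; regrowth was scored fungistatic.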

[2] = test system: Fusarium solani; test: Fungicidal activity against Fusarium solani at 30 uM after 72 hrs by microtiter assay; assay type: functional, organism-based; outline: as §1
[3] = test system: Fusarium oxysporum; test: Fungistatic activity against Fusarium oxysporum at 30 uM after 72 hrs by microtiter plate assay; assay type: functional, organism-based
Outline: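 Conidia come from 7-day potato dextrose agar cultures, filtered and set photometrically (625 nm) to 3 × 10^5 conidia/mL. They are exposed to compound at 30 µM in 96-well microdilution broth at 24 ± 1 °C under a 12 h photoperiod. After 72 h, 20 µL per well is subcultured on drug-free potato dextrose agar at 28 °C for 3 days. No regrowth is scored fungicidal; regrowth is scored fungistatic.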

[4] = test system: Fusarium proliferatum; test: Antimicrobial activity against Fusarium proliferatum at 0.3 uM after 72 hrs by microtiter assay; assay type: functional
Outline: (§2)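 96-well microdilution broth assay with conidia (3 × 10^5 conidia/mL, harvested from 7-day PDA cultures and filtered) against F. oxysporum, F. proliferatum and F. solani at 0.3, 3 and 30 µM. Plates were held at 24 ± 1 °C under a 12 h photoperiod. Growth was read at 620 nm at 24, 48 and 72 h and reported as percent inhibition from mean absorbance with standard error.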

[5] = test system: Fusarium proliferatum; test: Antimicrobial activity against Fusarium proliferatum at 3 uM after 48 hrs by microtiter assay; assay type: functional; outline: as §2
[6] = test system: Fusarium proliferatum; test: Antimicrobial activity against Fusarium proliferatum at 3 uM after 72 hrs by microtiter assay; assay type: functional; outline: as §2
[7] = test system: Aspergillus fumigatus; test: Antimicrobial activity against Aspergillus fumigatus ATCC 90906; assay type: functional, organism-based
[8] = test system: Cryptococcus neoformans; test: Antimicrobial activity against Cryptococcus neoformans ATCC 90113; assay type: functional, organism-based
[9] = test system: Fusarium proliferatum; test: Antimicrobial activity against Fusarium proliferatum at 0.3 uM after 48 hrs by microtiter assay; assay type: functional; outline: as §2
[10] = test system: Candida albicans; test: Antimicrobial activity against Candida albicans ATCC 90028; assay type: functional, organism-based
[11] = test system: Mycobacterium intracellulare; test: Antimicrobial activity against Mycobacterium intracellular ATCC 23068; assay type: functional, organism-based
[12] = test system: Mycobacterium tuberculosis; test: Antibacterial activity against Mycobacterium tuberculosis H37Rv at 16 ug/mL by micro plate alamar blue assay; assay type: functional
Outline: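 M. tuberculosis H37Rv ATCC 27294 grown in BACTEC 12B medium; microplate Alamar blue assay (MABA). Primary screen at a single concentration of 16 µg/mL, read as percent inhibition.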

[13] = test system: Mycobacterium tuberculosis; test: Antibacterial activity against Mycobacterium tuberculosis H37Rv by micro plate alamar blue assay; assay type: functional
[14] = test system: Fusarium oxysporum; test: Antimicrobial activity against Fusarium oxysporum at 0.3 uM after 48 hrs by microtiter assay; assay type: functional; outline: as §2
[15] = test system: Fusarium oxysporum; test: Antimicrobial activity against Fusarium oxysporum at 0.3 uM after 72 hrs by microtiter assay; assay type: functional; outline: as §2
[16] = test system: Fusarium solani; test: Antimicrobial activity against Fusarium solani at 0.3 uM after 48 hrs by microtiter assay; assay type: functional; outline: as §2
[17] = test system: Fusarium solani; test: Antimicrobial activity against Fusarium solani at 0.3 uM after 72 hrs by microtiter assay; assay type: functional; outline: as §2
[18] = test system: Fusarium oxysporum; test: Antimicrobial activity against Fusarium oxysporum at 3 uM after 48 hrs by microtiter assay; assay type: functional; outline: as §2
[19] = test system: Fusarium oxysporum; test: Antimicrobial activity against Fusarium oxysporum at 3 uM after 72 hrs by microtiter assay; assay type: functional; outline: as §2
[20] = test system: Fusarium solani; test: Antimicrobial activity against Fusarium solani at 3 uM after 48 hrs by microtiter assay; assay type: functional; outline: as §2
[21] = test system: Fusarium solani; test: Antimicrobial activity against Fusarium solani at 3 uM after 72 hrs by microtiter assay; assay type: functional; outline: as §2
[22] = test system: Fusarium oxysporum; test: Antimicrobial activity against Fusarium oxysporum at 30 uM after 48 hrs by microtiter assay; assay type: functional; outline: as §2
[23] = test system: Fusarium oxysporum; test: Antimicrobial activity against Fusarium oxysporum at 30 uM after 72 hrs by microtiter assay; assay type: functional; outline: as §2
[24] = test system: Fusarium solani; test: Antimicrobial activity against Fusarium solani at 30 uM after 48 hrs by microtiter assay; assay type: functional; outline: as §2
[25] = test system: Fusarium solani; test: Antimicrobial activity against Fusarium solani at 30 uM after 72 hrs by microtiter assay; assay type: functional; outline: as §2
[26] = test system: Fusarium proliferatum; test: Antimicrobial activity against Fusarium proliferatum at 30 uM after 48 hrs by microtiter assay; assay type: functional; outline: as §2
[27] = test system: Fusarium proliferatum; test: Antimicrobial activity against Fusarium proliferatum at 30 uM after 72 hrs by microtiter assay; assay type: functional; outline: as §2
[28] = test system: SK-OV-3; test: Cytotoxicity against human SK-OV3 cells; assay type: functional
Outline: (§3)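 NCI Developmental Therapeutics Program cell panel. GI50 is the concentration that reduces growth of treated cells to half that of untreated controls. TGI is the concentration that completely halts growth.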

[29] = test system: ACHN; test: Cytotoxicity against human ACHN cells; assay type: functional; outline: as §3
[30] = test system: PC-3; test: Cytotoxicity against human PC3 cells; assay type: functional; outline: as §3
[31] = test system: DU-145; test: Cytotoxicity against human DU145 cells; assay type: functional; outline: as §3
[32] = test system: T47D; test: Cytotoxicity against human T47D cells; assay type: functional; outline: as §3
[33] = test system: Hs-578T; test: Cytotoxicity against human HS578T cells; assay type: functional; outline: as §3
[34] = test system: A549; test: Cytotoxicity against human A549 cells; assay type: functional; outline: as §3
[35] = test system: NCI-H322M; test: Cytotoxicity against human NCI-H322M cells; assay type: functional; outline: as §3
[36] = test system: RPMI-8226; test: Cytotoxicity against human RPMI8226 cells; assay type: functional; outline: as §3
[37] = test system: COLO 205; test: Cytotoxicity against human COLO205 cells; assay type: functional; outline: as §3
[38] = test system: HCC 2998; test: Cytotoxicity against human HCC2998 cells; assay type: functional; outline: as §3
[39] = test system: HCT-15; test: Cytotoxicity against human HCT15 cells; assay type: functional; outline: as §3
[40] = test system: HT-29; test: Cytotoxicity against human HT29 cells; assay type: functional; outline: as §3
[41] = test system: KM12; test: Cytotoxicity against human KM12 cells; assay type: functional; outline: as §3
[42] = test system: SNB-75; test: Cytotoxicity against human SNB75 cells; assay type: functional; outline: as §3
[43] = test system: UACC-257; test: Cytotoxicity against human UACC257 cells; assay type: functional; outline: as §3

## C/C=C1\NC(=O)[C@H](Cc2ccccc2)NC(=O)[C@@H](C(C)C)NC(=O)[C@@H]([C@@H](C)CC)NC(=O)[C@H](NC(=O)[C@H](NC(=O)[C@H](CCCNCc2ccncc2)NC(=O)[C@H]2CCCN2C(=O)[C@@H](NC(=O)[C@H](NC(=O)[C@H](NC(=O)[C@@H](NC(=O)CCCC(C)C)C(C)C)[C@H](C)O)C(C)C)C(C)C)[C@@H](C)CC)[C@@H](C)OC(=O)[C@H](C(C)C)NC1=O
[1]
  Activity: Active
[2]
  Activity: Active
[3]
  Activity: Active

## C/C=C1\NC(=O)[C@H](Cc2ccccc2)NC(=O)[C@@H](C(C)C)NC(=O)[C@@H]([C@@H](C)CC)NC(=O)[C@H](NC(=O)[C@H](NC(=O)[C@H](CCCN)NC(=O)[C@H]2CCCN2C(=O)[C@@H](NC(=O)[C@H](NC(=O)[C@H](NC(=O)[C@@H](NC(=O)CCCC(C)C)C(C)C)[C@H](C)OC(C)=O)C(C)C)C(C)C)[C@@H](C)CC)[C@@H](C)OC(=O)[C@H](C(C)C)NC1=O
[4]
  inhibition at 0.3 µM: 0.3%
[5]
  inhibition at 3 µM: 0%
[6]
  inhibition at 3 µM: 0.3%
[7]
  IC50: 3.38 µM
  MFC: 10 µM (≈ 15.2 µg/mL)
  MIC: 10 µM (≈ 15.2 µg/mL)
[8]
  IC50: 1.89 µM
  MFC: 5 µM (≈ 7.6 µg/mL)
  MIC: 5 µM (≈ 7.6 µg/mL)
[9]
  inhibition at 0.3 µM: 0%
[10]
  IC50: 3.28 µM
  MFC: 20 µM (≈ 30.4 µg/mL)
  MIC: 10 µM (≈ 15.2 µg/mL)
[11]
  IC50: 14.3 µM
  MBC: > 20 µM
  MIC: > 20 µM
[12]
  inhibition at 16 µg/mL: 94%
[13]
  MIC: 15.4 mg/L (≈ 10.1 µM)
[14]
  inhibition at 0.3 µM: 0%
[15]
  inhibition at 0.3 µM: 0%
[16]
  inhibition at 0.3 µM: 0%
[17]
  inhibition at 0.3 µM: 0%
[18]
  inhibition at 3 µM: 0%
[19]
  inhibition at 3 µM: 0%
[20]
  inhibition at 3 µM: 0%
[21]
  inhibition at 3 µM: 0%
[22]
  inhibition at 30 µM: 78.5%
[23]
  inhibition at 30 µM: 74.4%
[24]
  inhibition at 30 µM: 80.9%
[25]
  inhibition at 30 µM: 96.7%
[26]
  inhibition at 30 µM: 70.8%
[27]
  inhibition at 30 µM: 34.7%
[1]
  Activity: Active
[2]
  Activity: Active
[3]
  Activity: Active

## C/C=C1\NC(=O)[C@H](Cc2ccccc2)NC(=O)[C@@H](C(C)C)NC(=O)[C@@H]([C@@H](C)CC)NC(=O)[C@H](NC(=O)[C@H](NC(=O)[C@H](CCCNC(=O)c2cc3ccc(N(CC)CC)cc3oc2=O)NC(=O)[C@H]2CCCN2C(=O)[C@H](NC(=O)[C@@H](NC(=O)[C@@H](NC(=O)[C@H](NC(=O)CCCC(C)C)C(C)C)[C@@H](C)O)C(C)C)C(C)C)[C@@H](C)CC)[C@@H](C)OC(=O)[C@H](C(C)C)NC1=O
[28]
  GI50: 2.55 µM
  TGI: 20.2 µM
[29]
  GI50: 26.4 µM
  TGI: 69.8 µM
[30]
  GI50: 3.7 µM
  TGI: 21.8 µM
[31]
  GI50: 0.33 µM
  TGI: 1.83 µM
[32]
  GI50: 0.518 µM
  TGI: 2.83 µM
[33]
  GI50: 3.03 µM
  TGI: > 100 µM
[4]
  inhibition at 0.3 µM: 0%
[5]
  inhibition at 3 µM: 0%
[6]
  inhibition at 3 µM: 0%
[9]
  inhibition at 0.3 µM: 0%
[12]
  inhibition at 16 µg/mL: 46%
[14]
  inhibition at 0.3 µM: 0%
[15]
  inhibition at 0.3 µM: 0%
[16]
  inhibition at 0.3 µM: 0%
[17]
  inhibition at 0.3 µM: 0%
[18]
  inhibition at 3 µM: 0%
[19]
  inhibition at 3 µM: 0%
[20]
  inhibition at 3 µM: 0%
[21]
  inhibition at 3 µM: 0%
[22]
  inhibition at 30 µM: 0%
[23]
  inhibition at 30 µM: 0%
[24]
  inhibition at 30 µM: 0%
[25]
  inhibition at 30 µM: 0%
[34]
  GI50: 13.7 µM
  TGI: > 100 µM
[35]
  GI50: 0.165 µM
  TGI: 0.49 µM
[36]
  GI50: 40.1 µM
  TGI: > 100 µM
[37]
  GI50: 4.52 µM
  TGI: > 100 µM
[38]
  GI50: 2.27 µM
  TGI: 11.4 µM
[39]
  GI50: 0.964 µM
  TGI: 17.7 µM
[40]
  GI50: 2.39 µM
  TGI: > 100 µM
[41]
  GI50: 0.413 µM
  TGI: 3.07 µM
[42]
  GI50: 2.11 µM
  TGI: 6.87 µM
[43]
  GI50: > 100 µM
  TGI: > 100 µM
[26]
  inhibition at 30 µM: 0%
[27]
  inhibition at 30 µM: 0%
